Two compounds from ChEMBL document CHEMBL1143246, “Design and synthesis of bicyclic pyrimidinones as potent and orally bioavailable HIV-1 integrase inhibitors” (J Med Chem, 2008) can be followed below.

Data set [1] concerns Human immunodeficiency virus 1. Nature of the data set: Antiviral activity against HIV1 in human MT4 cell assessed as inhibition of virus spread in presence of 10% fetal bovine serum. The format is functional. The following applies: Human immunodeficiency virus 1, MT4; read-out: CIC95. Summed up: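 Spread of HIV-1 infection in MT-4 human T-lymphoid cell culture with 10% fetal bovine serum; CIC95 is the concentration inhibiting spread by ≥95%; mean of at least three independent experiments.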

In data set [2] the test system is Human immunodeficiency virus 1. Put plainly: Antiviral activity against HIV1 in human MT4 cell assessed as inhibition of virus spread in presence of 50% normal human serum. The format is functional. The following applies: Human immunodeficiency virus 1, MT4; read-out: CIC95. The procedure, abridged:
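Spread of HIV-1 infection in MT-4 human T-lymphoid cell culture with 50% normal human serum; CIC95 is the concentration inhibiting spread by ≥95%; mean of at least three independent experiments.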

Data set [3] in a line: Protein binding in rat plasma. The format is ADME, cell-free. To be noted: read-out: PPB (converted). The procedure, abridged: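 Plasma protein binding was measured by ultrafiltration after a 1 h incubation of compound in plasma at 37 °C.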
Data set [4] can be described thus: Protein binding in dog plasma. The format is ADME, cell-free, Canis lupus familiaris. To be noted: read-out: PPB (converted). The procedure, abridged:
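Plasma protein binding measured by ultrafiltration after incubation at 37 °C for 1 h.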

Data set [5] concerns Liver microsomes. Put plainly: Metabolic stability in rat liver microsomes in presence of NADPH and UDPGA. The format is ADME, Microsome. Summed up:
(§1)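 Multiple time points over 1 h: compound 1 µM with liver microsomes 1 mg/mL, in the presence of both UDPGA and NADPH; degradation followed by LC/MS/MS.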
(Microsomes from liver hold many membrane-bound enzymes, among them those of drug oxidation.)

Data set [6] has as its system Liver. Nature of the data set: Metabolic stability in dog liver microsomes in presence of NADPH and UDPGA. The format is ADME, Canis lupus familiaris, Microsome. The procedure, abridged:
as §1

Data set [7] is described as follows: Oral bioavailability in rat at 3 mg/kg. The format is ADME, organism-based. The following applies: in vivo. Summed up: (§2)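 In vivo PK: iv dosing in DMSO/PEG400/H₂O mixtures, oral dosing as methylcellulose suspension. Half-life was taken after iv dosing; AUC and Cmax after po dosing.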
Data set [8] is described as follows: Plasma clearance in rat at 3 mg/kg, po or 3 mg/kg, iv. The format is ADME, organism-based. The procedure, abridged:
as §2

A short description of data set [9]: Plasma clearance in dog at 1 mg/kg, iv or 2 mg/kg, po. The format is ADME, organism-based, Canis lupus familiaris. The procedure, abridged: as §2
Data set [10] in a line: Inhibition of recombinant HIV1 integrase strand transfer activity.
In data set [11] the test system is Liver microsomes. Put plainly: Metabolic stability in rat liver microsomes in presence of NADPH. The format is ADME, Microsome. The procedure, abridged:
(§3)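 Liver microsomes (1 mg/mL) with test compound at 2 µM, incubated with UDPGA or NADPH; degradation measured by LC/MS/MS after 1 h.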

The test system of data set [12] is Liver. Nature of the data set: Metabolic stability in dog liver microsomes in presence of NADPH. The format is ADME, Canis lupus familiaris, Microsome. Summed up: as §3
For data set [13], the system named is Liver microsomes. Put plainly: Metabolic stability in human liver microsomes in presence of NADPH. The format is ADME, Microsome. The procedure, abridged: as §3
Data set [14] relates to Liver microsomes. Put plainly: Metabolic stability in rat liver microsomes in presence of UDPGA. The format is ADME, Microsome.
Data set [15] relates to Liver. Put plainly: Metabolic stability in dog liver microsomes in presence of UDPGA. The format is ADME, Canis lupus familiaris, Microsome.
The subject of data set [16] is Liver microsomes. Nature of the data set: Metabolic stability in human liver microsomes in presence of UDPGA. The format is ADME, Microsome. The procedure, abridged:
as §3

For data set [17], the species on record is Homo sapiens. Put plainly: Protein binding in human plasma. To be noted: read-out: PPB (converted).

In general, bioavailability refers to the share of a dose that reaches the circulation, judged against a reference dose that is usually intravenous. Low values mean poor availability, high ones good availability. For orientation: IC50 means the concentration that gives 50% inhibition. With `CN1CCN(S(=O)(=O)N(C)[C@H]2CCCn3c2nc(C(=O)NCc2ccc(F)cc2)c(O)c3=O)CC1`, the IC95 in data set [1] and in data set [2] was 6 nM throughout. Moreover, the fraction unbound in [3] is 0.24; in [4] it was 0.18. The results for the Stability in data set [5] and in data set [6] were 10 µL/min/mg and 8 µL/min/mg, respectively. Besides, the bioavailability in [7] was 15%. Moreover, the values for the clearance in data set [8] and in [9] were 98 mL/min/kg and 23 mL/min/kg, respectively. Besides, the IC50 in data set [10] was 7 nM.
As to `CN(C(=O)CS(=O)(=O)N(C)C)[C@H]1CCCn2c1nc(C(=O)NCc1ccc(F)cc1)c(O)c2=O`, the IC95 came to 16 nM in data set [1] and 31 nM in data set [2]. In addition, the Stability was determined as 51 %/hr in data set [11]; 15 %/hr in [12]; 36 %/hr in data set [13]; 47 %/hr in data set [14]; 24 %/hr in data set [15]; 46 %/hr in data set [16]. Also, the results for the fraction unbound in [3], in data set [4] and in data set [17] were 0.26, 0.29 and 0.22, respectively. This compound gave a bioavailability in data set [7] of 17%. In data set [8], this compound yielded a clearance of 55 mL/min/kg. For the same compound, in [10], the IC50 came to 7 nM.
